Assay results taken from PMC11549336 (Communications Biology, 2024).

Molecular target: recombinant Plk1 PBD (Plk1 367-603aa) (Homo sapiens, UniProt P53350)
Assay: Peptide binding assay by isothermal titration calorimetry
Conditions: ITC; listed as pT600/pT608 peptide
Procedure, shortened: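 Protein and peptides were dialysed against 50 mM NaP, 150 mM NaCl, 0.5 mM TCEP, pH 7.5, with concentrations set by A280. ITC at 25 °C, 750 rpm stirring. […] Buffer-only controls subtracted; data fitted to a single-site model.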

recombinant Plk1 PBD (Plk1 367-603aa), sequence (P53350 367-603): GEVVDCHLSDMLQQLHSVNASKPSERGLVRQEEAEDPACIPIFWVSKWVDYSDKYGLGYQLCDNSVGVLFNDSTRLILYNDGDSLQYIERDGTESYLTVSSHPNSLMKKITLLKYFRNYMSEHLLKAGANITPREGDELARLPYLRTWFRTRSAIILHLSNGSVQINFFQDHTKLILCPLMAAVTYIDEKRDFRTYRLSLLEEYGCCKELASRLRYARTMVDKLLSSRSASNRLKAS

For “FRNVpTICPNPEDpTCDFARA [BubR1^596-614 (FRNVpTICPNPEDpTCDFARA)]”, the “binding of peptide to recombinant Plk1 PBD, in words” value was “could not detect any interaction”.
